These results are taken from ChEMBL document CHEMBL1125607, “Novel gonadotropin-releasing hormone antagonists: peptides incorporating modified N omega-cyanoguanidino moieties” (J Med Chem, 1991).

The species entered for experiment [1] is Rattus norvegicus. The experiment is described as follows: In vitro histamine release by rat mast cells. As to conditions: read-out: ED50 (the source's name).
The subject of experiment [2] is Rattus norvegicus. The experiment is described as follows: Potency (1 mg/rat) using anti-ovulatory assay, expressed as rat ovulating/total number of treated rats measured after sc administration; 2/8. The experiment is classed as functional, organism-based.
Experiment [3] relates to Rattus norvegicus. Kind of experiment: Potency (0.5 mg/rat) using anti-ovulatory assay, expressed as rat ovulating/total number of treated rats measured after sc administration; 7/7. In kind it is functional, organism-based.
In experiment [4] the target is T1, Gonadotropin-releasing hormone receptor (Rattus norvegicus, UniProt P30969).
T1 sequence (P30969 whole entry): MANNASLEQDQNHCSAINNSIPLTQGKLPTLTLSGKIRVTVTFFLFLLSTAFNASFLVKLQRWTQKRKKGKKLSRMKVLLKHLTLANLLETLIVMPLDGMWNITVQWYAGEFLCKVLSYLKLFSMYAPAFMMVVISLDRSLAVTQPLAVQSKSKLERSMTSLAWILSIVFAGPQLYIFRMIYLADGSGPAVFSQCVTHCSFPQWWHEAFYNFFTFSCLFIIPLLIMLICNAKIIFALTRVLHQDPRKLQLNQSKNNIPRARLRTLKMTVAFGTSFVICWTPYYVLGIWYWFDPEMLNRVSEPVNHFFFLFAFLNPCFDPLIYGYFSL
The experiment is described as follows: In vitro binding affinity of Gonadotropin-releasing hormone antagonist was measured in rat pituitary cell membranes. The arrangement: species or system Pituitary gland cell, Membrane. The method, boiled down: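 Displacement binding on pituitary cell membranes with [DAla6,NMe-Leu7,Pro9-NHEt]GnRH as standard; analogue KD values calculated from potencies relative to that standard derived from displacement data.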

The target in experiment [5] is Gonadotropin-releasing hormone receptor (Rattus norvegicus) (UniProt P30969). The experiment is described as follows: Antagonist potency at GnRH receptor relative to a standard ([Ac-delta3Pro, DFpa2, DTrp3,6]GnRH).
Experiment [6] deals with Rattus norvegicus. Kind of experiment: Potency (2.5 mg/rat) using anti-ovulatory assay, expressed as rat ovulating/total number of treated rats measured after sc administration; 2/9. The experiment is classed as functional, organism-based.

≈ marks a conversion by molar mass, not a printed value. Calls of active or inactive are those of the source. The calls are words filed in the database; no cut-off is given here.

Turning to `CCCC/N=C(\NC#N)NCCCC[C@@H](NC(=O)[C@H](Cc1c[nH]cn1)NC(=O)[C@@H]1CCC(=O)N1)C(=O)N[C@@H](CO)C(=O)N[C@@H](Cc1ccc(O)cc1)C(=O)N[C@H](CCCN=C(N)N)C(=O)N[C@@H](CC(C)C)C(=O)N[C@@H](CCCCNC(C)C)C(=O)N1CCC[C@H]1C(=O)N[C@H](C)C(N)=O`, the EC50 in the experiment listed under Rattus norvegicus [1] amounted to 6 µg/mL (≈ 4.36 µM). Moreover, the outcome in the experiment with Rattus norvegicus [2] was Active. The result with Rattus norvegicus [3] was inactive. For the same compound, binding in experiment [4] was characterised by a dissociation constant (Kd) of 1200 pM. Also, the Relative potency in experiment [5] was 1.4.

With `CC(C)C[C@H](NC(=O)[C@@H](CCC/N=C(\NC#N)NCc1ccccn1)NC(=O)[C@H](CCC/N=C(\NC#N)NCc1ccccn1)NC(=O)[C@H](CO)NC(=O)[C@H](Cc1c[nH]c2ccccc12)NC(=O)[C@H](Cc1c[nH]cn1)NC(=O)[C@@H]1CCC(=O)N1)C(=O)N[C@@H](CCCCNC(C)C)C(=O)N1CCC[C@H]1C(=O)N[C@H](C)C(N)=O`, in the experiment with Rattus norvegicus [6], the outcome was Active. In addition, in experiment [4], the Kd (usually a measure of binding affinity in units of concentration) came to 410 pM. In addition, the Relative potency in experiment [5] stood at 0.9.
